Assay outcomes (PubChem BioAssay)
APJ agonist – agonists of human apelin receptor APJ, primary screen, CHO-K1 cells, PathHunter beta-arrestin, luminescence; actives 0.11% (n = 330,000); activation, % at 20 µM; 0% DMSO wells, 100% apelin; AID 2520, 2010; P35414;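 active = activation more than six SD over the plate average, tested at 20 µM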;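 note: 0% = DMSO alone and 100% = apelin-13 at 10 nM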
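system = engineered CHO-K1 APJ arrestin reporter cells | input = 1000 cells per well | timing = overnight seeding, 90 min compound at 25 °C, 1 h detection | measured by = enzyme-fragment complementation luminescence | read-out = beta-arrestin recruitment to APJ as agonist activity, luminescent signal | control set = negative DMSO alone, positive Apelin-13 at 10 nM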
CCR6 antagonist – CCR6 receptor antagonists, primary screen, cell-based, CHO-K1, luminescence, beta-arrestin, uHTS | CHO-K1 CCR6 PathHunter beta-arrestin, CCL20-stimulated | AID 493098, 2011 | actives 0.49% (n = 340,000) | inhibition, % at 20 µM;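 active = compounds whose inhibition of the agonist-driven luminescence signal at 20 µM reaches about 50%, limit read from the data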;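 note: cells stimulated with CCL20 at 14 nM final; plate controls were DMSO with CCL20 for no effect and DMSO without agonist for full effect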
B2AR ag – beta2AR agonists driving receptor internalization, primary screen, cell-based, FAP fluorogen, flow cytometry; Beta-2 adrenergic receptor (Homo sapiens), P07550; response, % (test concentration not listed); AID 504454, 2011; actives 0.43% (n = 340,000); Am2.2-beta2AR cells;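 active = response above a set limit, near 3 SD of response in nonfluorescent compounds, cut at about 42% in these data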
EBI2 antag – EBI2 receptor antagonists, beta-arrestin recruitment, primary screen, cell-based, luminescence, 7a,25-OHC stimulation, uHTS; inhibition, % at 5 µM; AID 651636, 2012; G-protein coupled receptor 183 (Homo sapiens), P32249; actives 0.81% (n = 360,000); 7a,25-OHC stimulated; in the data active = inhibition above about 38%;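 note: enzyme fragment complementation signal reports receptor beta-arrestin coupling in cells; 0% = agonist plus DMSO wells and 100% = wells without agonist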
APJ antagonist – antagonists of human apelin receptor APJ, primary screen, CHO-K1 cells, beta-arrestin complementation, luminescence. inhibition, % at 20 µM. actives 0.32% (n = 330,000);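 active = inhibition above about 40% at 20 µM, limit read from the data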;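 note: cells challenged with 10 nM apelin-13 agonist together with compound; plate controls were apelin-13 plus DMSO wells for no effect and DMSO wells lacking apelin-13 for full effect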
CXCR6 inh – CXCR6 receptor inhibitors, primary screen, cell-based, beta-arrestin, luminescence, CHO-K1 PathHunter, 1536-well; actives 0.36% (n = 360,000); C-X-C chemokine receptor type 6 (Homo sapiens), O00574; inhibition, % at 20 µM; in the data active = inhibition above about 34%, passing the limit was not always enough;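 note: antagonist mode with CXCL16 agonist at 10 nM final; 0% = 10 nM CXCL16 with DMSO and 100% = unstimulated wells without agonist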
Target sequence (O00574 whole entry, looked up): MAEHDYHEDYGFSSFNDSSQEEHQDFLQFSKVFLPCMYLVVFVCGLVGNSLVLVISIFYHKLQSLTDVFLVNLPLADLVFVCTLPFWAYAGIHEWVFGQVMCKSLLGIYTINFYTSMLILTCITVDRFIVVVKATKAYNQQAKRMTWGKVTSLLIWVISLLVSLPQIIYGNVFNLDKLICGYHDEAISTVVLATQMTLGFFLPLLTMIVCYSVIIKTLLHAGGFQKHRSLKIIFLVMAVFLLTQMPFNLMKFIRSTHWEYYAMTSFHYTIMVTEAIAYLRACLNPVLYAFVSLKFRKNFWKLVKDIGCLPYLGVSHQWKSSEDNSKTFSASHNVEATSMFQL
EBI2 conf – EBI2 antagonist hit retest, beta-arrestin, confirmation, cell-based, single concentration, luminescence, 7a,25-OHC stimulation | inhibition, % at 5 µM | actives 29% (n = 2,400) | shares compounds with EBI2 antag | AID 651997, 2013 | 7a,25-OHC antagonism;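 active = inhibition of at least 50%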
EBI2 ag – EBI2 agonist activity of antagonist hits, confirmation, counter-screen for EBI2 antagonist project, cell-based, single concentration, agonist mode, luminescence; shares compounds with EBI2 antag; EBI2-expressing cells, 60 min; 0% vehicle, 100% 7α,25-dihydroxycholesterol control; activation, % at 5 µM; 2,400 tested, under 10 active; AID 652000, 2013;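 active = activation of at least 50%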
bGal counter – E. coli beta-galactosidase enzyme inhibition, confirmation, counter-screen for EBI2 antagonist project, biochemical, luminescence, single concentration; actives 1% (n = 2,400); inhibition, % at 5 µM; purified beta-galactosidase, luminescent Galacton Star, 15 min; shares compounds with EBI2 antag;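 active = replicate-average signal at least 3 plate SD below neutral wells, shown as high inhibition, flagging enzyme-inhibiting false positives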;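 note: 0% = DMSO wells with enzyme and 100% = wells lacking enzyme; higher means stronger loss of beta-gal luminescence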
* hit, by the source's call; x = not tested or not shown; ! = not confirmed by another sample. Compounds with a hit are over-represented: about 1.8% of the library has one in this group of screens.

SMILES	APJ agonist	CCR6 antagonist	B2AR ag	EBI2 antag	APJ antagonist	CXCR6 inh	EBI2 conf	EBI2 ag	bGal counter
FC(F)(F)c1nc2nc(Cl)c(Cl)nc2n1CCCN1CCOCC1	x	x	x	-11	x	-4	x	x	x
O=C(/C=C/c1ccc(Cl)cc1)NCc1cccs1	-1	17	1	53*	-35	5	53*	-1	-9
CCN(CC)S(=O)(=O)c1ccc(OC)c(NC(=O)COc2ccccc2[N+](=O)[O-])c1	0	4	-3	-8	-4	-4	x	x	x
Cn1c(=O)c2[nH]c(C(O)c3ccc(Cl)cc3)nc2n(C)c1=O (centres undefined)	x	3	-7	-9	x	0	x	x	x
COc1ccc(-c2sc3cc(OC)c(OC)cc3c2-c2ccc(O)cc2)cc1	-2	15	19	-24	-4	-6	x	x	x
O=C(NNC(=O)c1ccncc1)Nc1cc(Cl)ccc1Cl	x	-9	0	-4	x	-8	x	x	x
COc1ccc(C(=O)C2CCN(C(=O)c3ccc(C)cc3)CC2)cc1	-2	-9	2	53*	1	3	47	-1	-19
Cc1ccc(S(=O)(=O)Nc2ccc3c4c(cccc24)CC3)c(C)c1	-4	1	2	2	-7	-3	x	x	x
COc1ccc(CNc2ccc(-c3ccc(OC)cc3)nn2)cc1	3	-4	7	74*	7	10	39	0	4
COc1cc(SC)ccc1C(=O)N1CCN(S(=O)(=O)/C=C/c2ccccc2)CC1	-3	5	5	65*	-4	-4	24	-2	-10
CCOC(=O)N1CCN(C(=O)/C=C/c2cccc([N+](=O)[O-])c2)CC1	1	8	-18	48*	2	-6	26	-1	-11
COc1cccc(NC(=S)Nc2ccc(Br)cc2Cl)c1	-1	1	25	1	-3	4	x	x	x
CC1(Cc2ccccc2F)C(=O)Nc2c(Cl)ccc(Cl)c21 (centres undefined)	x	x	x	2	x	9	x	x	x
COc1ccc([C@H]2CC(=O)C=C(c3ccc4ncccc4c3)C2)cc1	-1	17	-13	82*	-6	7	58*	0	8
O=C(Nc1ccc2c(c1)CCO2)Nc1nnc([C@H]2C[C@H](O)[C@@H](CO)O2)s1	x	x	x	-9	x	1	x	x	x
Cc1[nH]c(-c2ccc(F)cc2)cc1C(=O)N1CCN(c2ccccc2F)CC1	0	-28	-9	91*	5	11	85*	0	8
COCCNC(=O)C1(C)CCCN(C(=O)c2cnc3ccccc3n2)C1 (centres undefined)	x	x	x	-5	x	4	x	x	x
NC(=O)NC(CC(=O)OCC(=O)Nc1nnc(-c2ccccc2)o1)c1ccc(Cl)cc1 (centres undefined)	x	x	x	-10	x	-7	x	x	x
C=CCn1c(C)c(C(C)=O)c(N2CCN(C(c3ccccc3)c3ccccc3)CC2)nc1=S	-2	23	18	54*	20	13	24	1	3
CCOC(=O)N1CCN(c2nc3ccc(C)cc3n3cnnc23)CC1	-2	14	-16	-3	-11	-7	x	x	x
CCOc1ccc(NC(=S)Nc2ccc(OC)cc2)cc1	-2	-3	-6	75*	-7	3	63*	-1	-15
COc1ccc(NC(=O)N(C)C[C@H]2Oc3ccc(NC(=O)NC4CCCCC4)cc3C(=O)N([C@H](C)CO)C[C@@H]2C)cc1	-3	2	-2	-8	1	-2	x	x	x
CCc1ccc(NC(=O)C2CCN(S(=O)(=O)c3ccc4c(c3)N(C(C)=O)CCO4)CC2)cc1	-7	11	-3	6	21	2	x	x	x
COc1ccc(CNC(=O)COC(=O)c2cc3ccccc3o2)cc1	8	3	-7	-5	22	-5	x	x	x
CCCCCCSc1ccc(-c2nc3ccc(C)cn3c2NCc2ccccc2)cc1	-7	3	9	53*	3	0	54*!	1	2
SMILES	APJ agonist	CCR6 antagonist	B2AR ag	EBI2 antag	APJ antagonist	CXCR6 inh	EBI2 conf	EBI2 ag	bGal counter
O=C1CCCC2=C1C1(CCCCC1)N=C(Nc1nc3ccccc3o1)N2	4	-26	-1	47*	16	2	40	-2	-21
CN(CC(=O)Nc1cccc(F)c1)CC(=O)Nc1cccc(S(=O)(=O)N2CCCCC2)c1	-2	9	11	3	2	-8	x	x	x
O=C(Cn1cccc1C(=O)c1ccccc1)NCCc1ccc(Cl)cc1	-4	11	-2	49*	19	0	16	1	5
Cc1ccc(S(=O)(=O)N2CCOCC2)cc1NC(=O)COC(=O)CCC(=O)c1ccc(F)cc1	-5	5	1	-15	-3	-19	x	x	x
O=C(Nc1cccnc1)C1CCN(S(=O)(=O)c2ccc(Cl)cc2)CC1	1	-1	-4	-13	-17	-8	x	x	x
OC[C@@H]1CN(Cc2cccc(C(F)(F)F)c2)C[C@H](n2cnc3c(NC4CC4)ncnc32)O1	x	x	x	65*	x	-4	62*	3	9
Cc1ccc(N=Nc2c(N)[nH]n3c(=O)cc(C)nc23)cc1	x	15	6	-5	x	-1	x	x	x
COc1ccc(OC)c(/C=C/c2ccnc3ccccc23)c1	x	4	-5	-5	x	2	x	x	x
COc1ccc2cc(C(=O)N3CCN(c4cccc(C)c4C)CC3)[nH]c2c1	-1	9	6	85*	6	6	57*	-1	-15
COc1ccc(N(CC(=O)NCCSCc2ccc(C)cc2)S(=O)(=O)c2ccccc2)cc1	3	0	7	73*	-16	-3	47	1	1
CC(C)N(C)c1ncnc2c1ncn2[C@H]1CN(Cc2ccc(F)cc2)C[C@@H](CO)O1	x	x	x	68*	x	3	63*	1	5
